Data from article PMC5074845 (ACS chemical biology, 2016).
Values joined by “and” are separate entries in the source; they are usually repeats but may differ in a detail not shown here. Identical values can stand only once. Like-named read-outs stand apart in the source and are kept apart here.

Experiments:
NAPE-PLD [1] = molecular target: T1, NAPE-PLD (Homo sapiens, UniProt Q6IQ20); test: Enzyme kinetics by UPLC-MS/MS in the presence of DCA; type: biochemical; conditions: for Km / maximum velocity (Vmax): DCA 0.2% w/v, 37 °C, 15 min, UPLC-MS/MS
T1 sequence (Q6IQ20 48-393 limits assumed): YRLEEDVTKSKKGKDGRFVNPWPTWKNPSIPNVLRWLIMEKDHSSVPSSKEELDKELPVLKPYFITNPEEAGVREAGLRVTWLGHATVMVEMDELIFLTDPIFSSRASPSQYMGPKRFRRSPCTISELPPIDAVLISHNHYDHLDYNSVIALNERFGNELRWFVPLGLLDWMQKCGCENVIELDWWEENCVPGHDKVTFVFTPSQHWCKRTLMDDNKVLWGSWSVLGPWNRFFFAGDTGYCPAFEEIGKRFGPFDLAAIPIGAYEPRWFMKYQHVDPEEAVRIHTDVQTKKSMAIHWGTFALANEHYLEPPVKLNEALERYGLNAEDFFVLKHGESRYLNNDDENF
Outline: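 Recombinant enzyme was incubated with varying N-arachidonoyl-PE or N-palmitoyl-PE in 0.05 M Tris-HCl pH 7.4 with 0.2% w/v DCA, 15 min, 37 °C. Reactions were stopped with cold acetonitrile containing AEA-d4 or PEA-d4 internal standard, centrifuged, and the organic layer taken. Products (AEA, PEA) were quantified by UPLC-MS/MS MRM in positive ESI against weighted (1/x) calibration curves. Runs were in triplicate. Km and Vmax came from Michaelis–Menten fits.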

NAPE-PLD [2] = conditions: without bile acid; cited from earlier work
NAPE-PLD [3] = molecular target: T1, NAPE-PLD; test: Binding kinetics by surface plasmon resonance; conditions: for binding affinity compared with another bile acid: SPR, 25 °C, comparison in words
NAPE-PLD [4] = molecular target: T1, NAPE-PLD; test: Fluorescence-based NAPE-PLD activity assay with substrate PED6; type: biochemical
Outline: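 Recombinant human enzyme, purified by amylose then Ni-affinity and size exclusion. Enzyme at 25 nM in 50 mM Tris-HCl pH 8 was pre-incubated 1 h at room temperature with test bile acids (0–5 mM). PED6 was added to 10 μM final (1% DMSO/ethyl acetate). Fluorescence was read after 30 min at 25 °C in the dark ([…] filters). Monohydroxy bile acid was run with 0.2% w/v DCA.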

NAPE-PLD [5] = molecular target: T1, NAPE-PLD; test: Elastic incoherent neutron scattering; conditions: DCA ~10 times the concentration of the enzyme, 280-307 K, D2O buffer
Outline: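 Purified enzyme in D2O (five exchanges against 100× volume) at 100 mg/mL, with DCA at 0.00, 0.05, 0.15, 0.50 or 1.00% w/v (DCA:enzyme ratios 0–10). Elastic spectra were collected at […], ~3 h per point, on IN13 (up to 100 ps). <u2> came from the slope of ln elastic intensity versus Q2. Force constant came from the <u2>-versus-T slope under a quasi-harmonic approximation.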

**Q.** Which Km (NAPE-PLD [1]) does the source give for “N-palmitoyl-phosphatidylethanolamine [N-palmitoyl-PE]” here?
**A.** ~9 µM and 9.2 µM

**Q.** And the “maximum velocity (Vmax)” value (NAPE-PLD [1])?
**A.** 155.8 (± 38.36) nmol/min/mg protein and ~ 156 nmol/min/mg protein

**Q.** And the Vmax (NAPE-PLD [2])?
**A.** ~ 98 nmol/min/mg

**Q.** With C[C@H](CCC(=O)O)[C@H]1CC[C@H]2[C@@H]3CC[C@@H]4C[C@H](O)CC[C@]4(C)[C@H]3CC[C@]12C [LCA, lithocholic acid] as the compound, how does the Kd (NAPE-PLD [3]) read?
**A.** ~20 µM

**Q.** What about the “effect on NAPE-PLD enzyme activity” value (NAPE-PLD [4]; bile acid alone, PED6 substrate) of the same compound?
**A.** not able alone to solubilize the substrate and activate the membrane enzyme

**Q.** Which Kd (NAPE-PLD [3]) does the source give for C[C@H](CCC(=O)O)[C@H]1CC[C@H]2[C@@H]3[C@H](O)C[C@@H]4C[C@H](O)CC[C@]4(C)[C@H]3CC[C@]12C [CDCA, chenodeoxycholic acid] here?
**A.** ~25 µM

**Q.** What about the EC50 (NAPE-PLD [4]) of the same compound?
**A.** ~4300 µM

**Q.** For C[C@H](CCC(=O)NCCS(=O)(=O)O)[C@H]1CC[C@H]2[C@@H]3[C@H](O)C[C@@H]4C[C@H](O)CC[C@]4(C)[C@H]3C[C@H](O)[C@]12C [TCA, taurocholic acid], which “binding affinity compared with another bile acid” value (NAPE-PLD [3]) is on record?
**A.** ~tenfold lower

**Q.** For C[C@H](CCC(=O)NCC(=O)O)[C@H]1CC[C@H]2[C@@H]3[C@H](O)C[C@@H]4C[C@H](O)CC[C@]4(C)[C@H]3CC[C@]12C [GCDG], which EC50 (NAPE-PLD [4]; read-out: EC50 of enzyme activation, enzyme 25 nM, PED6 substrate, 25 °C, 30 min) is on record?
**A.** ~3600 µM

**Q.** For C[C@H](CCC(=O)NCCC[N+](C)(C)CCCS(=O)(=O)[O-])[C@H]1CC[C@H]2[C@@H]3[C@H](O)C[C@@H]4C[C@H](O)CC[C@]4(C)[C@H]3C[C@H](O)[C@]12C [CHAPS], which “binding affinity compared with another bile acid” value (NAPE-PLD [3]) is on record?
**A.** ~tenfold lower

**Q.** Which Km (NAPE-PLD [1]) does the source give for “N-arachidonyl-phosphatidylethanolamine [N-arachidonoyl-PE]” here?
**A.** ~9 µM and 9.6 µM

**Q.** And the “maximum velocity (Vmax)” value (NAPE-PLD [1])?
**A.** 1131 (± 124.4) nmol/min/mg protein and ~ 1131 nmol/min/mg protein

**Q.** What about the “rate of hydrolysis compared with N-palmitoyl-phosphatidylethanolamine” value (NAPE-PLD [1]; in the presence of deoxycholic acid) of the same compound?
**A.** ~ 7 times

**Q.** What about the Vmax (NAPE-PLD [2]) of the same compound?
**A.** ~ 73 nmol/min/mg

**Q.** With CC(=O)O[C@H]1C[C@@]2(C)[C@@H](C[C@@H](O)[C@H]3[C@@]4(C)CC[C@@H](O)[C@@H](C)[C@@H]4CC[C@@]32C)/C1=C(\CCC=C(C)C)C(=O)O [FA, fusidic acid] as the compound, how does the Kd (NAPE-PLD [3]) read?
**A.** ~70 µM

**Q.** Which results are given for C[C@H](CCC(=O)O)[C@H]1CC[C@H]2[C@@H]3[C@H](O)C[C@@H]4C[C@H](O)CC[C@]4(C)[C@H]3C[C@H](O)[C@]12C [CA, cholic acid]?
**A.** Kd (NAPE-PLD [3]): ~403 µM; binding affinity compared with another bile acid (NAPE-PLD [3]): ~tenfold lower binding affinity

**Q.** For C[C@H](CCC(=O)O)[C@H]1CC[C@H]2[C@@H]3CC[C@@H]4C[C@H](O)CC[C@]4(C)[C@H]3C[C@H](O)[C@]12C [DCA, deoxycholic acid], which Kd (NAPE-PLD [3]) is on record?
**A.** ~43 µM

**Q.** What about the “effect on protein flexibility (force constant k, mean square displacement)” value (NAPE-PLD [5]) of the same compound?
**A.** the system lost flexibility
